Bioassay records from PubChem.
Sampled rows, rich in hits. Any-hit rate of the full collection: about 4.4%.
Calb FLC: C. albicans growth modulation with fluconazole. growth inhibition, % (no concentration beside the values). C. albicans CaCi-2 (fluconazole-resistant clinical isolate) + fluconazole, Alamar Blue growth, 48 h. AID 1979. actives 0.57% (n = 300,000);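 active = growth inhibition above about 58% in most replicates, limit read from the data, passing the limit was not always enough; inconclusive = exactly half the replicates above a set limit; inactive = most replicates below a set limit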;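 note: all wells also contain fluconazole at 8 µg/ml as a sub-toxic cotreatment; 0% = median of DMSO wells and 100% = median of geldanamycin control wells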
HSF-1 act: increases HSF-1 driven luciferase reporter signal; NIH3T3-HGL HSF-1 luciferase reporter, MG132, 8 h; 100% = twice DMSO control signal; activation, % at 9 µM; actives 1.7% (n = 300,000); AID 504408;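 active = mean replicate activation of at least 50% with a set share of replicates each reaching 50%; inconclusive = only one of those two conditions met; inactive = mean below 50% and too few replicates reaching it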;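 note: 0% = median of the neutral control wells and 100% = twice that signal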
HIF act: HIF pathway transcriptional activation; U2OS HRE-luciferase reporter, luminescence; normalized: DMSO 0%, desferrioxamine 100%; activation, % at 7.5 µM (by protocol); AID 1910; actives 0.32% (n = 300,000);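 active = mean activation of at least 10% of the iron chelator positive control signal, with at least half of replicates also reaching 10%; inconclusive = mean and replicate majority disagree about reaching 10%; inactive = mean and most replicates under 10%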
HSF1 inhib: HSF1 inhibition; NIH3T3-HGL HSE-luciferase, MG132-induced, luminescence 8 h; stronger effect = lower value; activity change, negative = inhibition, % at 7.5 µM (by protocol); actives 0.77% (n = 300,000);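 active = more than half of replicate wells show activity change below -50%, luminescence cut by over half; inconclusive = some wells, but at most half, below -50%; inactive = no replicate well below -50%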;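 note: luciferase reports HSF-1 transcriptional activity via heat shock element; 0% = median of DMSO wells and -100% = zero luminescence signal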
T cruzi repl: T. cruzi replication inhibition | T. cruzi beta-gal in NIH3T3, luminescence, 90 h | inhibition, % (test concentration not listed) | actives 1.4% (n = 300,000);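 active = mean inhibition across valid replicates above about 55%, limit read from the data; inconclusive = mean below that limit but half or more replicates reach it; inactive = mean below it, under half of replicates reach it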;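 note: signal also drops with host cell toxicity which is not excluded here; 0% = plate median of DMSO wells and 100% = zero luminescence signal; higher percent means less beta-gal luminescence so fewer parasites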
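Material: NIH/3T3 host cells with β-galactosidase reporter T. cruzi; Input: 5,000 host fibroblasts per well; Medium: DMEM, 2% fetal bovine serum; Compound: 50 nL DMSO compound solution per well; Schedule: 3 h host attachment, then at least 90 h co-culture; Detection: luminescent β-galactosidase signal after 60 min lysis.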
An asterisk follows results filed as active; ? = inconclusive; . = no result shown.

SMILES	Calb FLC	HSF-1 act	HIF act	HSF1 inhib	T cruzi repl
COC(=O)c1[nH]c2ccccc2c1NC(=O)/C=C/c1ccc2c(c1)OCO2	3	78*	0	24	-8
COc1ccc(C)cc1NS(=O)(=O)c1ccc(NC(=O)CN(c2cc([N+](=O)[O-])ccc2C)S(C)(=O)=O)cc1	10	21	-1	18	50
O=C(NNc1ccc([N+](=O)[O-])cc1)Nc1ccccc1	-15	?	-2	21	-13
Oc1ccc(-c2cn3ccccc3n2)cc1O	1	15	45*	14	-29
S=C(NCc1ccc(Cl)cc1)NC1CCN(Cc2ccccc2)CC1	-5	7	0	2	60*
CCC(=O)n1nc(-c2cccnc2)nc1NCc1cccs1	6	-93	0	-91*	-22
COc1ccc(C(O)(C(C)C)C(CN2CCOCC2)c2ccc(Cl)cc2)cc1 (stereo not given)	13	1	-9	-1	6
CCN(CC)S(=O)(=O)c1ccc2oc(C(=O)N3CCc4ccccc4C3)c(C)c2c1	18	-9	0	-5	1
O=C(CN(Cc1cccs1)S(=O)(=O)c1ccc(S(=O)(=O)NC2CCCCC2)cc1)Nc1ccccc1	-1	42	.	6	57*
CS(=O)(=O)NCCNc1ccc(C(F)(F)F)cc1[N+](=O)[O-]	3	.	.	.	.
O=C(NCCSC1CCCCC1)c1ccccc1	-36	.	2	.	0
Cc1ccc(C)c(OCc2nc(-c3cccnc3)no2)c1	28	12	1	1	6
O=C(CN1C(=O)S/C(=C\C=C\c2ccccc2)C1=O)Nc1ccccc1C(=O)O	0	15	0	0	-3
Cc1ccc(N/C(N)=N/c2nc3c(c(=O)[nH]2)CCCC3)c(C)c1	-16	-5	0	-4	-17
Cc1ccc(S(=O)(=O)NC2CCCC2)cc1C(N)=O	8	-14	0	-4	-4
O=C(CCN1CCN(c2ccccc2F)CC1)c1ccc(Br)cc1	-7	-17	0	-2	-5
c1ccc(-n2ncc3c(NCc4cccs4)ncnc32)cc1	7	66*	4	42	-1
Cc1nc(C(F)(F)F)c(C(=O)N=CN(C)C)s1	2	-3	1	-1	-7
O=C(Nc1ccc(Cl)c(Cl)c1)c1ccc2c(c1)OCO2	-12	88*	-4	64	4
COc1cccc(NC(=O)CSc2nc(N)cc(N)n2)c1	0	66*	0	29	-11
O=C(Nc1ccccc1Cl)c1cc2ccccc2o/c1=N\O	12	72*	-8	35	-40
COc1ccc(-c2nc3ccc(C)cn3c2NCc2ccc3c(c2)OCO3)cc1	-21	60*	1	14	29
CC(C)Cc1ccc(CN2CCCC(NC(=O)c3cnc4ccccn4c3=O)C2)cc1 (stereo not given)	-8	-9	-1	-6	55*
COc1cc(OC)cc(C(=O)NC(=S)N2CCCCC2c2cccnc2)c1 (stereo not given)	4	6	0	-3	62*
O=C(N/N=C/c1ccc(OCc2ccc(F)cc2)cc1)c1ccccc1	-33	.	1	.	-13
SMILES	Calb FLC	HSF-1 act	HIF act	HSF1 inhib	T cruzi repl
CCOC(=O)COc1ccc(Br)cc1/C=C/c1[nH]c(=O)[nH]c(=O)c1[N+](=O)[O-]	3	85*	0	53	-10
CCOC(=O)c1[nH]c2ccc(F)cc2c1NC(=O)c1ccccc1C(=O)O	85*	12	-22	3	29
COc1cc(/C=N/NC(N)=O)cc(Br)c1OCc1ccccc1C	-9	19	0	2	-21
CC1=CC(=O)Nc2ccccc2S1	.	-38	.	-38	.
Cc1cc(S(=O)(=O)Nc2ccc(C(=O)NCCCN3CCCC3=O)cc2)ccc1F	0	14	-1	-1	-10
Oc1ccccc1/C=N/NC(=S)NC1CC2C=CC1C2 (stereo not given)	-1	28	4	10	-27
CCS(=O)(=O)N1Cc2ccccc2CC1C(=O)Nc1cccc(S(=O)(=O)N(C)C)c1 (stereo not given)	1	5	0	-2	-1
O=C(C[n+]1ccccc1)c1ccc(-c2ccccc2)cc1	21	13	2	7	6
O=c1c2ccccc2oc2cc(C#CC3(O)CCCCC3)ccc12	10	-84	-2	-81*	17
